Experimental data collected from several papers.
Lines come from different studies, so protocols differ.
Target: MAP kinase-activated protein kinase 2 (MAPKAPK2, Homo sapiens, UniProt P49137)

Compound	assay	conditions	measurement	result
CS(=O)(=O)N1CCCC(NC(=O)[C@H](CCC2CCCCC2)NC(=O)c2ccc(CNc3ncnc4c3nnn4-c3ccccc3)cc2)C1 (stereo partly shown)	cell-free assay, competition with immobilised ligand	0.1 µM	remaining binding	100%
COc1cc2ncnc(Nc3ccc(Oc4ccccc4)cc3C)c2cc1OC	enzyme activity, inhibitor	1 µM	inhibition	4%
CCC(=N\O)/C(C)=C/c1ccc(F)cc1	cell-free assay, competition with immobilised ligand	1 µM	remaining binding	69%
COc1cc(Nc2cnc(C#N)c(O[C@H](C)CN(C)C)n2)ncc1-c1cnn(C)c1	enzyme activity, inhibitor, radiometric	1 µM	remaining activity	112%
Cc1cc(NC(=O)c2cccc3cc(-c4cccc5[nH]nc(N)c45)ccc23)ccc1F	enzyme activity, inhibitor	0.1 µM	activity vs control	95%
Nc1nc(NC2CCCCC2)sc1C(=O)c1ccccc1	enzyme activity, inhibitor	10 µM	remaining activity	96%
CCN(CC)CCNC(=O)c1c(C)[nH]c(/C=C2\C(=O)Nc3ccc(F)cc32)c1C	enzyme activity, inhibitor	0.3 µM	inhibition	7%
O=C(CSc1nc2nccnc2c(=O)n1CCc1ccccc1)Nc1nccs1	enzyme activity, inhibitor	10 µM	inhibition	6%
O=C1NC(=O)c2cc(Nc3ccc(F)cc3)c(Nc3ccc(F)cc3)cc21	cell-free assay	0.5 µM	remaining signal	95.7%
FC(F)(F)Oc1cccc(-c2cnc3ccc(-c4ccncc4)nn23)c1	enzyme activity, inhibitor, radiometric	5 µM	activity vs control	96%
CCS(=O)(=O)c1cc2cc(C[C@@](O)(CC(C)(C)c3ccc(F)cc3C(N)=O)C(F)(F)F)[nH]c2cn1	cell-free assay, competition with immobilised ligand	1 µM	remaining binding	100%
CN(C)C1CCN(CC#Cc2nn(C3CCCC3)c3nc(NCc4ccccc4)ncc23)C1 (stereo not shown)	enzyme activity, inhibitor, FRET	1 µM	inhibition	-2%
Cc1ccc(NC(=O)c2ccc(CN3CCN(C)CC3)cc2)cc1Nc1nc(-c2cccnc2)cs1	cell-free assay	0.5 µM	remaining signal	102%
CC(C)(O)[C@H]1CC[C@H](Nc2ccc3ncc(-c4cccc(C(F)(F)F)c4)n3n2)CC1	enzyme activity, inhibitor	1 µM	remaining activity	105%
Cc1ccc(NC(=O)c2ccc(C)c(C(F)(F)F)c2)cc1C#Cc1nn(C2CCC(O)CC2)c2ncnc(N)c12 (stereo not shown)	cell-free assay	10 µM	remaining signal	104%
C[C@H](c1ccnc(Nc2nc3ccc(-c4cc(N(C)C)ncn4)cc3[nH]2)c1)N1CCN(C(=O)CC(F)(F)F)CC1	cell-free assay, competition with immobilised ligand	0.1 µM	remaining binding	100%
CC(C)(C)c1nc(-c2cccc(NS(=O)(=O)c3c(F)cccc3F)c2F)c(-c2ccnc(N)n2)s1	enzyme activity, inhibitor, radiometric	1 µM	remaining activity	69%

Compound	assay	conditions	measurement	result
Cn1c(=O)n(-c2ccc(C(C)(C)C#N)cc2)c2c3cc(-c4cnc5ccccc5c4)ccc3ncc21	enzyme activity, inhibitor	10 µM	remaining activity	99%
O=C1CCc2cc(Nc3cc(OC4CCOCC4)c([N+](=O)[O-])cc3Cl)ccc2N1	cell-free assay, competition with immobilised ligand	1 µM	remaining binding	99%
O=C(Nc1cnn(-c2csc(C(=O)NC3COC3)c2)c1)Nc1c(F)cccc1Cl	enzyme activity, inhibitor	5 µM	remaining activity	99.8%
Cc1noc([C@H]2C[C@@H](c3ccc(C(F)(F)F)cc3)CN(C(=O)N3CCS(=O)(=O)C3)C2)n1	cell-free assay, competition with immobilised ligand	1 µM	remaining binding	97%
CCOc1cc(-c2nncn2C)ccc1Nc1ncc2cc(C)nc(NCC(C)(C)C)c2n1	enzyme activity, inhibitor, FRET	1 µM	inhibition	24%
Cc1ncc([N+](=O)[O-])n1C(=NO)c1ccccc1C(F)(F)F	enzyme activity, inhibitor	10 µM	inhibition	21.4%
CN(C)C(=O)Cn1cc(-c2nc([C@@](C)(c3ccc(-c4cnc(N)nc4)cc3)C3CC3)no2)cn1	cell-free assay, competition with immobilised ligand	1 µM	remaining binding	92%
Nc1ncnc2occ(-c3ccc(NC(=O)Nc4cc(C(F)(F)F)ccc4F)cc3)c12	cell-free assay, inhibitor	20 µM	remaining signal	86%
Cc1ccc(Nc2nccc(N(C)c3ccc4c(C)n(C)nc4c3)n2)cc1S(N)(=O)=O	enzyme activity, inhibitor	0.3 µM	inhibition	4%
CC(C)c1ccc(NC(=O)c2cccs2)c(-c2nc3ccccc3[nH]c2=O)c1	enzyme activity, inhibitor	1 µM	activity vs control	103%
CNC(=O)c1cc(Oc2ccc(NC(=O)Nc3ccc(Cl)c(C(F)(F)F)c3)cc2)ccn1	enzyme activity, inhibitor	10 µM	inhibition	6%
CC/C(=N\NC(=O)NCc1cccc(O)c1)c1ccc(O)c(C)c1O	enzyme activity, inhibitor	0.1 µM	inhibition	-0.7%
Cc1ccc(C(=O)Nc2ccc(CN3CCN(C)CC3)c(C(F)(F)F)c2)cc1C#Cc1cnc2cccnn12	enzyme activity, inhibitor	23.5 nM	remaining activity	100%
N#CCCc1ccc2c(c1)-c1[nH]c3ccc([N+](=O)[O-])cc3c1CC(=O)N2	cell-free assay	0.5 µM	remaining signal	83.4%
Cc1sc(C(=O)NC2COC2)cc1-n1cc(NC(=O)Nc2c(F)cccc2Cl)cn1	enzyme activity, inhibitor	10 µM	remaining activity	93.6%
CCc1ccccc1C(=O)Nc1n[nH]c2c(C)c(F)c(C3C(C#N)=C(C)N(C)C(C)=C3C#N)cc12	cell-free assay, competition with immobilised ligand	1 µM	remaining binding	100%
CSc1nc(C)c(-c2ccnc(Nc3ccc(N4CCOCC4)cc3)c2)[nH]1	enzyme activity, inhibitor	10 µM	inhibition	-1.9%
